RanGTP-Imp inh – inhibitors of RanGTP-importin-beta interaction, primary screen, biochemical, FRET, CFP-Ran, YFP-importin-beta, homogeneous; cell-free CFP-Ran/YFP-importin-beta FRET ratio; inhibition, % (no concentration beside the values); hit rate 1.1% among 300,000; AID 2216;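 active = more than half of the replicate wells show a fall in the fluorescence ratio signal beyond about 16%, limit read from the data, passing the limit was not always enough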;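 also: 0% = DMSO wells and 100% = Ran loaded with GDP instead of GTP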
Tb hexokinase – blocks Trypanosoma brucei hexokinase 1 activity | hit rate 0.11% among 220,000 | AID 1430 | recombinant TbHK1, G6PDH-coupled NADH A340 | inhibition, % at 10 µM;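 active = inhibition of 50% or more in the single-dose primary screen; inactive = inhibition below 50%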
Runt-SMMHC FRET – Runt domain-CBFb-SMMHC interaction inhibition; Q01196+Q13951; Cerulean-Runt/Venus-CBFb-SMMHC FRET ratio 530/480, 1 h; inhibition, % at 20 µM; hit rate 0.74% among 220,000; AID 1434;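 active = mean inhibition across duplicate retests at 20 µM reaching about 50%, limit read from the data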;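 also: 0% = DMSO wells and 100% = wells with excess untagged CBFb-SMMHC; inhibitors lower the FRET ratio by blocking Runt binding to CBFb-SMMHC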
Hck Nef HTS – human Hck-Nef kinase inhibition | Recombinant Hck-YEEI plus Nef, Z-Lyte FRET kinase assay | inhibition, % at 20 µM | hit rate 0.68% among 220,000;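 active = Hck-Nef kinase inhibition above about 50%, limit read from the data; inactive = inhibition below that limit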;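 also: 0% = DMSO with Hck plus Nef and 100% = Hck alone without Nef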
Target sequence (P08631 whole entry, looked up): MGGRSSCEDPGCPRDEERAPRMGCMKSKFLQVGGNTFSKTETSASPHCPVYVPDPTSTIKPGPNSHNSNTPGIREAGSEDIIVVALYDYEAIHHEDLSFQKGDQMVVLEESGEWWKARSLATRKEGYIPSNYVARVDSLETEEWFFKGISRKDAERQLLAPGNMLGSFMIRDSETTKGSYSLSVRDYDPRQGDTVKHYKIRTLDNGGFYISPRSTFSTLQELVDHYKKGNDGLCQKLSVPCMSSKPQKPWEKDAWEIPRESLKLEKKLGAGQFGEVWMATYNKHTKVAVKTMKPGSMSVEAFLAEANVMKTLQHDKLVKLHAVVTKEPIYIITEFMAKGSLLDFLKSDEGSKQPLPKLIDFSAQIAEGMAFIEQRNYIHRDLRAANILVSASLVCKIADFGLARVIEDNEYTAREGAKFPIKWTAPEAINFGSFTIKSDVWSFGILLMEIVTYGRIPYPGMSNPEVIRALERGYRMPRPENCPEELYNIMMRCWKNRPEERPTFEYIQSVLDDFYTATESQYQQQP
Runt-CBFb FRET – blocks binding of human RUNX1 Runt domain to CBFb; Cerulean-Runt/Venus-CBFb FRET ratio 530/480, 1 h; inhibition, % at 20 µM; hit rate 0.46% among 220,000;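 active = inhibition over about 50% at 20 µM in the single-dose screen, limit read from the data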;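 also: 0% = DMSO wells and 100% = excess unlabeled CBFb competitor control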
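Reagent – Venus-CBFb binding partner, 100 nM · Assay system – Cerulean-tagged RUNX1 Runt domain (FRET donor) fusion protein · Input – 100 nM per protein · Incubation – two 1 h room-temperature incubations shielded from light · Measured by – FRET fluorescence · Medium – Tris buffer pH 7.5 with salts and BSA · Benchmarks – unlabeled CBFb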
p97 ATPase inh – human p97 ATPase inhibition; recombinant p97 ATPase, Kinase-Glo ATP luminescence, 3 h; inhibition, % at 8 µM; hit rate 0.42% among 220,000; in the data active = inhibition above about 15%;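 also: 0% = DMSO vehicle and 100% = wells lacking enzyme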
The depositor's hits bear a star. Only some compounds are listed: those with a hit (about 2.1% of all), similar ones and a draw of the others.

`CCn1c(SCc2nc3ccccc3[nH]2)nnc1-c1ccncc1` gave RanGTP-Imp inh inconclusive, Tb hexokinase -2, Runt-SMMHC FRET -2, Hck Nef HTS 1, Runt-CBFb FRET -1 and p97 ATPase inh 2.
`O=C(NCc1ccccc1)C12CC3CC(CC(C3)C1)C2` gave RanGTP-Imp inh -5, Tb hexokinase -7, Runt-SMMHC FRET -2, Hck Nef HTS 1, Runt-CBFb FRET 0 and p97 ATPase inh 0.
Screening Cc1cccc(C(=O)Oc2ccccc2/C=N/Nc2ccc([N+](=O)[O-])cc2)c1 returned Tb hexokinase 12, Runt-SMMHC FRET -22, Hck Nef HTS 4, Runt-CBFb FRET -9 and p97 ATPase inh 1.
`COc1ccc(OC)c(/C=C2\SC(=S)N(NS(=O)(=O)c3ccccc3)C2=O)c1` gave RanGTP-Imp inh -6.
For Cc1nc(Cl)sc1C(=O)O the results were RanGTP-Imp inh 9, Tb hexokinase 55*, Runt-SMMHC FRET -1, Hck Nef HTS 1, Runt-CBFb FRET -2 and p97 ATPase inh -5.
Screening COC(=O)c1ccc(C2C(C#N)=C(C)NC3=C2C(=O)CC(C)(C)C3)cc1 (stereo unspecified) returned RanGTP-Imp inh 5, Tb hexokinase -7, Runt-SMMHC FRET 81*, Hck Nef HTS 12, Runt-CBFb FRET 27 and p97 ATPase inh 6.
`Cc1cccc(N/N=C(\C(N)=O)C2=NC(C)(C)Cc3ccccc32)c1` gave RanGTP-Imp inh 4, Tb hexokinase -16, Runt-SMMHC FRET -2, Hck Nef HTS 65*, Runt-CBFb FRET -7 and p97 ATPase inh -1.
Screening CCn1nc(NC(=O)C(C)(C)C)c2cc3cccc(C)c3nc21 returned RanGTP-Imp inh 47*.
`CC(=O)N1CCN(c2nc3cc4c(cc3nc2NS(=O)(=O)c2ccccc2)OCCO4)CC1` gave RanGTP-Imp inh 43*, Tb hexokinase -16, Runt-SMMHC FRET 44, Hck Nef HTS 10, Runt-CBFb FRET 92* and p97 ATPase inh 8.
Screening CC1(C)Cc2c(sc3[nH]c(=S)n(Cc4ccco4)c(=O)c23)CO1 returned RanGTP-Imp inh 1, Tb hexokinase -24, Runt-SMMHC FRET 17, Hck Nef HTS 2, Runt-CBFb FRET 18 and p97 ATPase inh 8.
For N#CC(c1nc2ccccc2nc1OCCO)S(=O)(=O)c1ccccc1 (stereo unspecified) the results were RanGTP-Imp inh 23*, Tb hexokinase -7, Runt-SMMHC FRET -4, Hck Nef HTS 2, Runt-CBFb FRET -2 and p97 ATPase inh 6.
Screening COc1cc(/C=C/C(=O)OCC(=O)Nc2cc(C)c(C)cc2[N+](=O)[O-])ccc1O returned RanGTP-Imp inh 1, Tb hexokinase -7, Runt-SMMHC FRET 0, Hck Nef HTS 4, Runt-CBFb FRET -3 and p97 ATPase inh 0.
Screening O=C(O)CN1C(=O)C2C3CC(C2C1=O)C1C(c2ccc(Cl)cc2)c2sc(=O)[nH]c2SC31 (stereo unspecified) returned RanGTP-Imp inh 73*, Tb hexokinase -2, Runt-SMMHC FRET 27, Hck Nef HTS 23, Runt-CBFb FRET 42 and p97 ATPase inh 6.
COc1ccc(-n2c(O)c(C=Nc3ccccc3)c3ccccc3c2=O)cc1 was read as RanGTP-Imp inh inconclusive, Tb hexokinase 1, Runt-SMMHC FRET 90*, Hck Nef HTS 20, Runt-CBFb FRET 7 and p97 ATPase inh 11.
Screening O=C(O)C1Sc2[nH]c(=O)sc2C2c3ccc(O)cc3OC(=O)C12 (stereo unspecified) returned Tb hexokinase -2, Runt-SMMHC FRET 87*, Hck Nef HTS 30, Runt-CBFb FRET 20 and p97 ATPase inh 12.
For CCN(CC)c1ccc(/C=C(\C#N)C(=O)NCc2ccccc2)cc1 the results were RanGTP-Imp inh 109*, Tb hexokinase 3, Runt-SMMHC FRET 59*, Hck Nef HTS 5, Runt-CBFb FRET 79* and p97 ATPase inh -12.
For COc1ccc(CNC(=O)COc2ccc([N+](=O)[O-])cc2)cc1 the results were RanGTP-Imp inh 37*, Tb hexokinase -8, Runt-SMMHC FRET -2, Hck Nef HTS 2, Runt-CBFb FRET 0 and p97 ATPase inh -1.
For CCOc1ccc(NC(=O)CCCn2c(=S)[nH]c3ccsc3c2=O)cc1 the results were RanGTP-Imp inh 1, Tb hexokinase -18, Runt-SMMHC FRET 5, Hck Nef HTS 21, Runt-CBFb FRET 1 and p97 ATPase inh 0.
Screening CCN(CC)S(=O)(=O)c1ccc(N2CCCC2)c(NC(=O)CN2C(=O)NC3(CCCC3)C2=O)c1 returned RanGTP-Imp inh 0.

Assay outcomes deposited in PubChem by several laboratories.
